Results reported in ChEMBL document CHEMBL3792368, “Design, synthesis, and in vitro and biological evaluation of potent amino acid-derived thiol inhibitors of the metallo-β-lactamase IMP-1” (Eur J Med Chem, 2016).
Calls of active or inactive are those of the source. No cut-off for these calls is given here.

Columns and labels:
Enterobacter cloacae [1] = test: Inhibition of IMP-4 in Enterobacter cloacae ECL1 assessed as reduction of imipenem MIC at 50 mM relative to control
Pseudomonas aeruginosa [2] = test: Competitive inhibition of Pseudomonas aeruginosa 101/1477 IMP-1 expressed in Escherichia coli BL21(DE3) using benzylpenicillin as substrate assessed as residual activity measured for 5 mins by UV multiplate spectrophotometry
Summary of the method: (§1)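 IMP-1 lacking the first 21 signal-peptide residues, expressed and purified by a previously published protocol. Kinetic assays were run at pH 7 and read out as residual enzyme activity. The chromogenic cephalosporin CENTA was not used as substrate because thiol inhibitors react with it.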

Pseudomonas aeruginosa [3] = test: Uncompetitive inhibition of Pseudomonas aeruginosa 101/1477 IMP-1 expressed in Escherichia coli BL21(DE3) using benzylpenicillin as substrate assessed as residual activity measured for 5 mins by UV multiplate spectrophotometry; summary of the method: as §1
Enterobacter cloacae [4] = test: Inhibition of IMP-4 in Enterobacter cloacae ECL2 co-expressing TEM1 assessed as reduction in imipenem MIC at 50 mM
Enterobacter cloacae [5] = test: Inhibition of IMP-4 in Enterobacter cloacae ECL1 assessed as imipenem MIC at 50 mM (reference value: 1.5 ug/ml)
Escherichia coli BL21 [6] = test: Inhibition of IMP-1 in Escherichia coli BL21 assessed as imipenem MIC at 50 mM (reference value: 2 ug/ml)
Escherichia coli BL21 [7] = test: Inhibition of IMP-1 in Escherichia coli BL21 assessed as reduction of imipenem MIC at 50 mM relative to control
Enterobacter cloacae [8] = test: Inhibition of IMP-4 in Enterobacter cloacae ECL2 co-expressing TEM1 assessed as imipenem MIC at 50 mM (reference value: 0.5 ug/ml)
[9] = Competitive inhibition of IMP-1 (unknown origin)

Row | Structure (SMILES) | Kic (Pseudomonas aeruginosa [2]) [µM] | Kiuc (Pseudomonas aeruginosa [3]) [mM] | also measured
1 | O=C(CCS)N[C@@H](Cc1ccc(O)cc1)C(=O)O | 5.18 | > 1 | –
2 | CC(=O)SCC(=O)O | 0.32 | 0.00264 | –
3 | O=C(CCCS)N[C@@H](Cc1ccc(O)cc1)C(=O)O | 5.63 | > 1 | –
4 | O=C(CCS)N[C@@H](Cc1c[nH]c2ccccc12)C(=O)O | 5.02 | > 1 | –
5 | O=C(CS)N[C@@H](Cc1ccc(O)cc1)C(=O)O | 4.55 | > 1 | –
6 | O=C(CS)N[C@@H](Cc1ccccc1)C(=O)O | 0.25 | > 1 | –
7 | O=C(CS)N[C@@H](Cc1c[nH]c2ccccc12)C(=O)O | 0.47 | > 1 | –
8 | O=C(CCCS)N[C@@H](Cc1ccccc1)C(=O)O | 2.82 | > 1 | –
9 | O=C(CCCS)N[C@@H](Cc1c[nH]c2ccccc12)C(=O)O | 8.62 | > 1 | –
10 | O=C(CCS)N[C@@H](Cc1ccccc1)C(=O)O | 1.45 | 0.0602 | –
11 | O=C(CCS)N[C@H](Cc1ccccc1)C(=O)O | – | – | Ki [9]: 88 nM

Continued, in another order:

Row | Kic (Pseudomonas aeruginosa [2]) [µM] | Kiuc (Pseudomonas aeruginosa [3]) [mM] | Structure (SMILES) | also measured
12 | 0.086 | > 1 | O=C(CS)N[C@@H](Cc1ccc(OCc2ccccc2)cc1)C(=O)O | fold change (FC) (Enterobacter cloacae [1]): 3.9; inhibition (Enterobacter cloacae [4]): inactive; MIC (Enterobacter cloacae [5]): 0.38 µg/mL; MIC (Escherichia coli BL21 [6]): 0.38 µg/mL; fold change (FC) (Escherichia coli BL21 [7]): 5.2; MIC (Enterobacter cloacae [8]): 0.5 µg/mL
13 | 9.39 | > 1 | O=C(CCS)N[C@@H](Cc1ccc(OCc2ccccc2)cc1)C(=O)O | –
14 | 5.85 | > 1 | O=C(CCCS)N[C@@H](Cc1ccc(OCc2ccccc2)cc1)C(=O)O | –
